{"data": "Experimental data pooled from the literature", "target": "Vascular endothelial growth factor receptor 2 (KDR, Homo sapiens, UniProt P35968)", "observed": "enzyme activity", "mode": "inhibitor", "note": "Compare with care: the assays were run in different laboratories."}
{"Compound": "COc1ccc(NC(=O)c2c(Nc3ccccc3)sc(C#N)c2NC(=O)CNc2ccc([N+](=O)[O-])cc2)cc1", "conditions": "0.1 µM", "remaining activity [%]": 86.1}
{"Compound": "COc1cc(Cl)c(C(=O)N[C@@H](CN[C@H]2CC[C@@H](N)CC2)Cc2ccc(C#N)cc2)cc1-c1ccc(CN[C@H](C)c2ccc(C)cc2)o1", "conditions": "1 µM", "remaining activity [%]": 82}
{"Compound": "COc1ccc(NC(=O)c2c(Nc3ccccc3)sc(C#N)c2NC(=O)CNc2ccc(Cl)cc2)cc1", "conditions": "100 µM", "remaining activity [%]": 16.5}
{"Compound": "CC(C)(C)c1nc(-c2cccc(NS(=O)(=O)c3c(F)cccc3F)c2F)c(-c2ccnc(N)n2)s1", "test": "radiometric", "conditions": "1 µM", "remaining activity [%]": 82}
{"Compound": "Cc1[nH]c(/C=C2\\C(=O)Nc3ccc(F)cc32)c(C)c1C(=O)N[C@H]1CCN(C(=O)N(C)C)C1", "conditions": "0.1 µM", "remaining activity [%]": 10}
{"Compound": "Cc1cnc(NC2CCOCC2)nc1-n1cnc(C(=O)NC(CN)c2cc(F)cc(Cl)c2)c1 (stereo not shown)", "test": "radiometric", "conditions": "1 µM", "remaining activity [%]": 85}
{"Compound": "COc1ccc(C=NNC(=O)c2sc(Nc3ccccc3)c(C(=O)Nc3ccc(OC)cc3)c2NC(C)=O)cc1", "conditions": "0.1 µM", "remaining activity [%]": 79.4}
{"Compound": "O=C(Nc1cnn(-c2csc(C(=O)NC3COC3)c2)c1)Nc1c(F)cccc1Cl", "conditions": "5 µM", "remaining activity [%]": 88.3}
{"Compound": "CCN(CC)c1ccc(C2=NNC(=O)CC2C)cc1[N+](=O)[O-] (stereo not shown)", "conditions": "10 µM", "remaining activity [%]": 99}
{"Compound": "CCCOc1ccc(OC)c(F)c1C(=O)c1ccc(C(=O)N[C@@H]2CNC[C@H]2NC(=O)c2ccc3[nH]ncc3c2)cc1", "conditions": "10 µM", "remaining activity [%]": 74}
{"Compound": "CC(C)(O)[C@H]1CC[C@H](Nc2ccc3ncc(-c4cccc(C(F)(F)F)c4)n3n2)CC1", "conditions": "1 µM", "remaining activity [%]": 91.5}
{"Compound": "O=C(Nc1cnn(-c2csc(C(=O)NC3COC3)c2)c1)Nc1ccccc1Cl", "conditions": "5 µM", "remaining activity [%]": 95.2}
{"Compound": "CC(C)(C)c1nc2c(s1)c1nc(N)ncc1c1ccc(NS(=O)(=O)c3c(F)cccc3F)c(F)c12", "test": "radiometric", "conditions": "1 µM", "remaining activity [%]": 95}
